Source: ChEMBL document CHEMBL1155468, “Syntheses and evaluation of anticonvulsant profile and teratogenicity of novel amide derivatives of branched aliphatic carboxylic acids with 4-aminobenzensulfonamide” (J Med Chem, 2010)
The source made the active and inactive calls. No cut-off for these calls is given here.

What was measured:
[1] = system: Mus musculus; test: Anticonvulsant activity in CF1 albino mouse assessed as inhibition of maximal electroshock-induced seizures at 300 mg/kg, ip after 0.5 hrs; type: functional, organism-based; set-up: dose 300 mg/kg
How it was run: (§1)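 Test compounds suspended in 0.5% methylcellulose and given ip to adult male CF no. 1 albino mice (18-25 g) at 0.01 mL/g body weight before maximal electroshock challenge.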

[2] = system: Mus musculus; test: Neurotoxicity in CF1 albino mouse assessed as motor impairment at 300 mg/kg, ip after 0.5 hrs; type: toxicity, organism-based; set-up: dose 300 mg/kg, route intraperitoneal; details: in vivo
[3] = system: Mus musculus; test: Teratogenic effect in SWV mouse assessed as resorptions at 486 mg/kg, ip administered on morning of day 8 of gestation; type: toxicity, organism-based; set-up: dose 486 mg/kg, route intraperitoneal; details: in vivo
How it was run: (§2)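 SWV inbred mice: two-month-old nulligravid females mated overnight with males and checked for vaginal plugs next morning; gestation onset taken as 10 p.m. the previous night. On gestation day 8.5 each dam got one ip injection, 0.55–2.7 mmol/kg, in 25% aqueous Cremophor EL (vehicle controls dosed alike), 10 μL/g body weight. Litters and implants tallied; resorptions and live fetuses reported as counts with percentages.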

[4] = system: Mus musculus; test: Teratogenic effect in SWV mouse assessed as resorptions at 294 mg/kg, ip administered on morning of day 8 of gestation; type: toxicity, organism-based; set-up: dose 294 mg/kg, route intraperitoneal; details: in vivo; how it was run: as §2
[5] = system: Mus musculus; test: Anticonvulsant activity in CF1 albino mouse assessed as inhibition of maximal electroshock-induced seizures at 30 mg/kg, ip after 0.5 hrs; type: functional, organism-based; set-up: dose 30 mg/kg; how it was run: as §1
[6] = system: Mus musculus; test: Neurotoxicity in CF1 albino mouse assessed as motor impairment at 30 mg/kg, ip after 0.5 hrs; type: toxicity, organism-based; set-up: dose 30 mg/kg, route intraperitoneal; details: in vivo
[7] = system: Mus musculus; test: Anticonvulsant activity in CF1 albino mouse assessed as inhibition of subcutaneous pentylenetetrazole-induced seizures at 300 mg/kg, ip after 0.5 hrs; type: functional, organism-based; set-up: dose 300 mg/kg
How it was run: (§3)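 Adult male CF no. 1 albino mice (18-25 g) dosed ip with compound suspended in 0.5% methylcellulose (0.01 mL/g). Convulsant: pentylenetetrazol dissolved in 0.9% saline as a 0.85% solution for mice, given subcutaneously.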

[8] = system: Mus musculus; test: Teratogenic effect in SWV mouse assessed as fetuses with neural tube deffects at 486 mg/kg, ip administered on morning of day 8 of gestation; type: toxicity, organism-based; set-up: dose 486 mg/kg, route intraperitoneal; details: in vivo
How it was run: (§4)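 Two-month-old nulligravid SWV females were mated overnight and checked for vaginal plugs the next morning; gestation onset was set at 10 p.m. the previous night. On gestation day 8.5, each dam received a single ip injection (0.55-2.7 mmol/kg range) or vehicle (25% aqueous Cremophor EL) at 10 μL/g body weight. Litters were scored for implants, resorptions, live and dead fetuses, and fetuses with neural tube defects.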

[9] = system: Mus musculus; test: Teratogenic effect in SWV mouse assessed as live fetuses at 729 mg/kg, ip administered on morning of day 8 of gestation; type: toxicity, organism-based; set-up: dose 729 mg/kg, route intraperitoneal; details: in vivo; how it was run: as §2
[10] = system: Rattus norvegicus; test: Anticonvulsant activity in Sprague-Dawley rat assessed as inhibition of maximal electroshock-induced seizures at 30 mg/kg, po after 4 hrs
[11] = system: Mus musculus; test: Teratogenic effect in SWV mouse assessed as resorptions at 729 mg/kg, ip administered on morning of day 8 of gestation; type: toxicity, organism-based; set-up: dose 729 mg/kg, route intraperitoneal; details: in vivo; how it was run: as §2
[12] = system: Mus musculus; test: Neurotoxicity in CF1 albino mouse assessed as motor impairment at 100 mg/kg, ip after 4 hrs; type: toxicity, organism-based; set-up: dose 100 mg/kg, route intraperitoneal; details: in vivo
[13] = system: Mus musculus; test: Teratogenic effect in SWV mouse assessed as live fetuses at 148 mg/kg, ip administered on morning of day 8 of gestation; type: toxicity, organism-based; set-up: dose 148 mg/kg, route intraperitoneal; details: in vivo; how it was run: as §4
[14] = system: Mus musculus; test: Teratogenic effect in SWV mouse assessed as fetuses with neural tube deffects at 148 mg/kg, ip administered on morning of day 8 of gestation; type: toxicity, organism-based; set-up: dose 148 mg/kg, route intraperitoneal; details: in vivo; how it was run: as §4
[15] = system: Rattus norvegicus; test: Anticonvulsant activity in Sprague-Dawley rat assessed as inhibition of maximal electroshock-induced seizures at 30 mg/kg, po after 1 hr
[16] = system: Mus musculus; test: Anticonvulsant activity in CF1 albino mouse assessed as inhibition of maximal electroshock-induced seizures at 300 mg/kg, ip after 4 hrs; type: functional, organism-based; set-up: dose 300 mg/kg; how it was run: as §1
[17] = system: Mus musculus; test: Neurotoxicity in CF1 albino mouse assessed as motor impairment at 30 mg/kg, ip after 4 hrs; type: toxicity, organism-based; set-up: dose 30 mg/kg, route intraperitoneal; details: in vivo
[18] = system: Mus musculus; test: Neurotoxicity in CF1 albino mouse assessed as motor impairment at 300 mg/kg, ip after 4 hrs; type: toxicity, organism-based; set-up: dose 300 mg/kg, route intraperitoneal; details: in vivo
[19] = system: Mus musculus; test: Teratogenic effect in SWV mouse assessed as fetuses with neural tube deffects at 294 mg/kg, ip administered on morning of day 8 of gestation; type: toxicity, organism-based; set-up: dose 294 mg/kg, route intraperitoneal; details: in vivo; how it was run: as §4
[20] = system: Mus musculus; test: Anticonvulsant activity in CF1 albino mouse assessed as inhibition of subcutaneous pentylenetetrazole-induced seizures at 100 mg/kg, ip after 4 hrs; type: functional, organism-based; set-up: dose 100 mg/kg; how it was run: as §3
[21] = system: Mus musculus; test: Anticonvulsant activity in CF1 albino mouse assessed as inhibition of subcutaneous pentylenetetrazole-induced seizures at 30 mg/kg, ip after 0.5 hrs; type: functional, organism-based; set-up: dose 30 mg/kg; how it was run: as §3
[22] = system: Mus musculus; test: Anticonvulsant activity in CF1 albino mouse assessed as inhibition of subcutaneous pentylenetetrazole-induced seizures at 30 mg/kg, ip after 4 hrs; type: functional, organism-based; set-up: dose 30 mg/kg; how it was run: as §3
[23] = system: Mus musculus; test: Anticonvulsant activity in CF1 albino mouse assessed as inhibition of subcutaneous pentylenetetrazole-induced seizures at 300 mg/kg, ip after 4 hrs; type: functional, organism-based; set-up: dose 300 mg/kg; how it was run: as §3
[24] = system: Rattus norvegicus; test: Anticonvulsant activity in po dosed rat assessed as inhibition of maximal electroshock-induced seizures
[25] = system: Mus musculus; test: Neurotoxicity in CF1 albino mouse assessed as motor impairment at 100 mg/kg, ip after 0.5 hrs; type: toxicity, organism-based; set-up: dose 100 mg/kg, route intraperitoneal; details: in vivo
[26] = system: Mus musculus; test: Teratogenic effect in SWV mouse assessed as resorptions at 148 mg/kg, ip administered on morning of day 8 of gestation; type: toxicity, organism-based; set-up: dose 148 mg/kg, route intraperitoneal; details: in vivo; how it was run: as §2
[27] = system: Mus musculus; test: Anticonvulsant activity in CF1 albino mouse assessed as inhibition of maximal electroshock-induced seizures at 30 mg/kg, ip after 4 hrs; type: functional, organism-based; set-up: dose 30 mg/kg; how it was run: as §1
[28] = system: Mus musculus; test: Anticonvulsant activity in CF1 albino mouse assessed as inhibition of maximal electroshock-induced seizures at 100 mg/kg, ip after 0.5 hrs; type: functional, organism-based; set-up: dose 100 mg/kg; how it was run: as §1
[29] = system: Mus musculus; test: Teratogenic effect in SWV mouse assessed as live fetuses at 486 mg/kg, ip administered on morning of day 8 of gestation; type: toxicity, organism-based; set-up: dose 486 mg/kg, route intraperitoneal; details: in vivo; how it was run: as §2
[30] = system: Mus musculus; test: Teratogenic effect in SWV mouse assessed as live fetuses at 294 mg/kg, ip administered on morning of day 8 of gestation; type: toxicity, organism-based; set-up: dose 294 mg/kg, route intraperitoneal; details: in vivo; how it was run: as §4
[31] = system: Rattus norvegicus; test: Anticonvulsant activity in Sprague-Dawley rat assessed as inhibition of maximal electroshock-induced seizures at 30 mg/kg, po after 2 hrs
[32] = system: Mus musculus; test: Anticonvulsant activity in CF1 albino mouse assessed as inhibition of subcutaneous pentylenetetrazole-induced seizures at 100 mg/kg, ip after 0.5 hrs; type: functional, organism-based; set-up: dose 100 mg/kg; how it was run: as §3

`CCCC(C)C(=O)Nc1ccc(S(N)(=O)=O)cc1` (configuration not stated) was tested, and the Activity [1] was “Active”, the Activity [2] was “Non-toxic” and the Activity [3] was 58.3%. For the same molecule, the Activity [4] was 34.8%, the Activity [5] was “inactive” and the Activity [6] was “Non-toxic”. The Activity [7] was “inactive”, the Activity [8] was 17% and the Activity [9] was 7.5%. The Activity [10] was “Active”, the Activity [11] was 92.5% and the Activity [12] was “Non-toxic”. The Activity [13] was 90%, the Activity [14] was 3.2% and the Activity [15] was “Active”. For the same molecule, the Activity [16] was “Active”, the Activity [17] was “Non-toxic” and the Activity [18] was “Non-toxic”. For the same molecule, the Activity [19] was 5.6%, the Activity [20] was “inactive” and the Activity [21] was “inactive”. The Activity [22] was “inactive”, the Activity [23] was “inactive” and the ED50 [24] was 10.8 mg/kg. For the same molecule, the Activity [25] was “Non-toxic”, the Activity [26] was 10% and the Activity [27] was “inactive”. The Activity [28] was “inactive”, the Activity [29] was 41.7% and the Activity [30] was 65.2%. The Activity [31] was “Active” and the Activity [32] was “inactive”.
